# Compound activity (PubChem BioAssay)
# KCNQ1 inh = blocks the human KCNQ1 potassium channel; CHO-K1 KCNQ1, FluxOR thallium flux fluorescence; stronger effect = higher value; actives 1.3% (n = 310,000); B-score at 10 µM; AID 2642; P51787;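 active = compounds whose thallium flux B-score, printed positive for inhibition, exceeds three library SD while starting fluorescence stays within three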;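 note: channel opened by potassium depolarization with thallium stimulus after 20 min compound exposure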
# KCNK9 block = human KCNK9 channel inhibition. Q9NPC2. HEK293 KCNK9, FluxOR thallium flux fluorescence; stronger effect = lower value. B-score at 10 µM. actives 1.2% (n = 310,000). AID 488922;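 active = ratio B-score over 3 SD below the library mean, with starting fluorescence within 5 SD of its mean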;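 note: negative B-score means less thallium flux so channel inhibition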
# KCNQ1 pot = potentiates or activates the human KCNQ1 potassium channel; actives 0.35% (n = 310,000); CHO-K1 KCNQ1, thallium flux FluxOR fluorescence; stronger effect = higher value; B-score at 10 µM; P51787; AID 2648;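 active = fluorescence ratio B-score, a plate-corrected score, at least three library SD, with initial intensity B-score within 5 SD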
#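 System: CHO-K1 cells stably expressing KCNQ1 / Medium: assay buffer for compound exposure, DMSO matched across wells / Reagent: thallium- and potassium-containing depolarizing buffer / Compound: one concentration, matched DMSO / Incubation: 20 min compound pretreatment at room temperature / Measured by: kinetic FluxOR fluorescence, 10 s baseline plus 110 s post-stimulus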
# KCC2 mod = KCC2 (human) Cl- transport modulation | AID 1456 | Q9H2X9 | KCC2 cells, thallium flux FluoZin-2 fluorescence | B-score of Tl+ flux slope (higher = more flux/activation; lower = inhibition) at 10 µM | actives 2.2% (n = 190,000);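 active = thallium flux slope and its plate-corrected score both differing from the plate sample mean at a set confidence after two filtering rounds, in either direction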;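 note: slope of fluorescence scaled to starting intensity during 10 to 20 s after thallium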
# KCNK3 inh = human KCNK3 channel inhibition, primary screen | CHO-KCNK3 thallium flux, FluxOR fluorescence; stronger effect = lower value | B-score at 10 µM | actives 0.84% (n = 340,000) | AID 602410;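 active = B-score under library mean minus 4 SD, starting fluorescence ratio at most library mean plus 5 SD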;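 note: more negative B-score means stronger inhibition of thallium flux through KCNK3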
# hERG protect = compounds protecting human hERG from proarrhythmic drug block; actives 0.51% (n = 310,000); CHO-hERG, FluxOR thallium flux, dofetilide IC70 present; activation (rescue from dofetilide block), less the hit threshold, % at 10 µM;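 active = activation above the mean of controls blocked by dofetilide plus 5 SD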;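 note: thallium influx through hERG after potassium depolarization seen as dye fluorescence rise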
# The depositor's hits bear a star; i = inactive; . = not tested or not shown. Shown are actives, neighbours in structure and some others; about 4.1% of the full set was active somewhere.
SMILES,KCNQ1 inh,KCNK9 block,KCNQ1 pot,KCC2 mod,KCNK3 inh,hERG protect
CN(C)c1ccc(/C=N\NC(=S)SCN2C(=O)C3CCC(C)(C2=O)C3(C)C)cc1 (centres undefined),.,.,.,6.39*,i,.
Brc1cnc(OCc2ccccc2)nc1OCc1ccccc1,.,.,.,.,i,.
CCCn1c(NC(=O)c2ccccc2)nc2ccccc21,i,i,i,9.93*,i,-6.2
O=C(CCN1C(=O)/C(=C/c2ccc(F)cc2)SC1=S)Nc1cccnc1,i,i,i,.,i,-6.1
CCOc1ccc(CCNC(=O)COC(=O)COc2cc(C)cc(C)c2)cc1OCC,i,i,i,.,i,-15.7
O=c1cc(O)c2ccccc2n1Cc1ccccc1Cl,i,i,i,-1.76,i,5.3*
CN1C(=O)CC(N2CCN(c3ccc(Cl)cc3)CC2)C1=O (centres undefined),i,i,i,0.316,i,-5.5
O=C(/C=C/c1ccccc1)/C=C/c1ccccc1,i,i,i,-0.378,i,-8.4
CCOC(=O)N/N=C/c1c(C)nn(-c2ccccc2Cl)c1Cl,i,-8.08*,i,0.0283,i,1.5
CCN(C(=O)COc1ccc(N(C)S(=O)(=O)c2ccc(NC(C)=O)cc2)cc1)C1CCCCC1,.,.,.,.,-8.74*,.
CCc1ccc(N2CC(C(=O)N/N=C/c3ccccc3OC)CC2=O)cc1 (centres undefined),i,i,i,.,i,-8.1
CC(=O)Nc1ccc(S(=O)(=O)Nc2nc3ccccc3nc2N2CCc3ccccc3C2)cc1,i,i,i,-1.57,i,-9.4
Cc1ccccc1NC(=S)c1nc2ccccc2[nH]1,i,i,i,45.8*,i,-13.1
COC(=O)c1ccccc1NC(=O)NCCc1ccccc1OC,i,i,i,0.512,i,-0.8
COc1ccc(C(=O)N/N=C/c2ccccc2OC(=O)c2ccccc2)cc1,i,-13.7*,i,.,i,-8.3
CCOc1cc(CNc2ccccc2)cc(Br)c1OCc1ccccc1F,i,-7.64*,i,0.0494,i,-6.3
CCOc1cc2[nH]c(=S)n(C(C)C)c(=O)c2cc1OCC,i,i,i,9.73*,i,-17.7
CCC(c1nnnn1CS(=O)(=O)c1ccc(C)cc1)N1CCN(c2nc3ccccc3s2)CC1 (centres undefined),i,i,i,-1.68,i,-5.2
CN(C)c1ccc(/C=N/NC(=O)CCc2c[nH]c3ccccc23)cc1,i,i,i,0.383,i,-6.8
COc1ccccc1C(=O)N(Cc1ccc(Cl)cc1)C1CCS(=O)(=O)C1 (centres undefined),i,i,i,.,i,-11.5
O=[N+]([O-])c1cc(Br)c(O)c(C=Nc2ccc(N3CCOCC3)cc2)c1,11*,i,i,-2.09,i,-13.8
COc1ccc(N=C2SC(CC(=O)Nc3ccccc3)C(=O)N2CCN2CCOCC2)cc1 (centres undefined),i,i,i,-0.889,i,-12.4
CN1Cc2sc(NC(=S)NC(=O)c3ccccc3)c(C#N)c2CC1(C)C,8*,i,i,-0.248,i,-14.6
C=C1c2cc(OC)ccc2NC(=O)N1CC,i,i,i,0.309,i,-4.1
Cc1ccc(S(=O)(=O)n2c(C)nc3ccccc32)cc1,i,i,i,.,i,-1.1
SMILES,KCNQ1 inh,KCNK9 block,KCNQ1 pot,KCC2 mod,KCNK3 inh,hERG protect
S=C(NCCC(c1ccccc1)c1ccccc1)Nc1cccc(Cl)c1,9*,i,i,0.0824,i,-8.3
CCCOc1ccc(Cl)cc1/C=C1/C(=O)ON=C1C,i,i,i,.,i,-3.8
COc1ccc(-c2csc(NC(=S)NC(=O)c3cccs3)n2)cc1Br,i,i,9*,.,i,8.6*
COc1ccc(/C=N/NC(=O)c2cc(C(C)(C)C)[nH]n2)cc1COc1ccc(F)cc1F,6*,i,i,-0.409,i,-12.4
COc1cc(/C=C2/C(=O)N(c3ccc(Br)cc3)N=C2C)cc(OC)c1OC,8*,i,i,.,i,-7.8
CCCCn1c(CN2CCN(C(=O)c3ccco3)CC2)nc2c1c(=O)n(C)c(=O)n2C,i,i,i,-0.545,i,-12.8
NC(=O)CC(NC(=O)Cc1cccc2ccccc12)c1ccc(NC2CCCCCC2)c([N+](=O)[O-])c1 (centres undefined),i,i,i,-0.375,i,1.0
